CR mimetic SO – lowers age-related superoxide in aged yeast cells | S. cerevisiae aged cells, superoxide DHE fluorescence; active compounds read low | superoxide response (% of plate mean), % at 10 µM | 330,000 tested, 0.18% active;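 active means superoxide response under a set limit, about three screen SD below normal, cut at about 65% in these data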;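 further: yeast aged for seven days with compound at 30 °C before DHE staining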
T cell HTS – T cell immune modulators affecting CD8 T cell-vesicle binding; response (vesicle binding), % at 7 µM; 2C CD8+ T cell-vesicle binding, flow cytometry; active compounds read low; 330,000 tested, 0.068% active;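 active means response, share of CD8 T cells binding vesicles, and their 90th percentile fluorescence all below set limits, cut at about 80% in these data, passing the limit was not always enough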;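 further: values below 100% mean blocked vesicle binding to the CD8+ T cells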
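incubation = binding step 1.5 h, 37 °C, antibody labelling 20 min, ice | test system = 2C mouse CD8+ T cells | read-out basis = percent CD8+ FL2 mean versus row control | controls = Peptide-free naked vesicles (low) and QL9 vesicles with 0.7% DMSO vehicle (high) | detection = flow cytometry of vesicle-bound cells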
MIN6 prolif – induces beta-cell replication in MIN6 cells; MIN6 cells proliferation, ATPlite luminescence, 48 h; cells starved in 0.2% serum; 100% = growth in 10% serum; proliferation, % at 10 µM; 330,000 tested, 0.29% active;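 active means compounds whose signal lies at least 3.5 SD above the mean of all wells on their plate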
Rce1 inh – inhibitors of yeast Ras-converting enzyme | Q03530 | yeast membranes, quenched prenylated peptide cleavage fluorescence | calls only | 290,000 tested, 0.27% active | AID 2563;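 active means fall in fluorescence gain of 50% or more versus controls, with final raw signal at or below 3038400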
Target sequence (Q03530 whole entry, looked up): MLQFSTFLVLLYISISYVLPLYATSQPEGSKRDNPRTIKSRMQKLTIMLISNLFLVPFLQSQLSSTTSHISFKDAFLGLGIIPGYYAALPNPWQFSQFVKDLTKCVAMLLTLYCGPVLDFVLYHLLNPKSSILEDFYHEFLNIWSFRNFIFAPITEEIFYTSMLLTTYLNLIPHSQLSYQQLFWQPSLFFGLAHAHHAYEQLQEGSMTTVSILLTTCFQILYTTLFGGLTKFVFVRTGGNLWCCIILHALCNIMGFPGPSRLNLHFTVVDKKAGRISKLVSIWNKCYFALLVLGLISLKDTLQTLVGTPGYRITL
proKLK7 act – activators of human kallikrein-7 zymogen | activation, % at 7 µM | P49862 | AID 652039 | purified proKLK7, EDANS-DABCYL substrate fluorescence; 100% is mature enzyme control, 0% vehicle | 370,000 tested, 0.9% active;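 active means activation above the mean of all tested compounds plus 3 SD, computed per campaign excluding outliers beyond control limits, cut at about 13% in these data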
Target sequence (P49862 whole entry, looked up): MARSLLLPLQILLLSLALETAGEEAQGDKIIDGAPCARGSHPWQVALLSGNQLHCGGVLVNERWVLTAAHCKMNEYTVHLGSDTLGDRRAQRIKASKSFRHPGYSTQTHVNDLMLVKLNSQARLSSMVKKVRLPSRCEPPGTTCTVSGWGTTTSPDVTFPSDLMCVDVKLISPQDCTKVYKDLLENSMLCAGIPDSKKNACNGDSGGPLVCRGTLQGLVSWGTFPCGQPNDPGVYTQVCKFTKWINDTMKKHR
V-ATPase pHluor – yeast V-ATPase proton transport regulation by pHLuorin. S. cerevisiae, pHLuorin cytosolic pH fluorescence. response, % at 10 µM. 350,000 tested, 0.37% active; in the data active means response mostly above about 7.3%, no sharp cut-off; inactive means mostly below about 5.4%; further: actives read high
CR mimetic CP – confirmation of caloric restriction mimetics inhibiting yeast age-related superoxide; shares compounds with CR mimetic SO; superoxide response (% of plate), % at 10 µM; 850 tested, 1% active; S. cerevisiae aging, superoxide DHE fluorescence; active compounds read low;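 active means superoxide signal below 65% of the plate average of sample wells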;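 further: cells aged with compound for 7 days at 30 degrees C before staining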
DHE fluor count – compound alters DHE oxidation or fluorescence in yeast | 850 tested, under 10 active | fluorescence response, % at 10 µM | S. cerevisiae BY4741, flow cytometry; active compounds read low | AID 435000 | shares compounds with CR mimetic SO;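 active means fluorescence response below 15%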;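 further: lower means stronger quenching of DHE signal or ROS scavenging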
Each line names hits and unclear results; the compound was inactive in the other large screens (follow-up assays come after a bar, where shown). In the library only some 1.9% were active in any assay of this set; here they are far more common.

OC(c1ccc(F)c(F)c1)c1ncc(-c2ccccc2F)[nH]1 (configuration not stated)	none (no result: CR mimetic SO, T cell HTS, MIN6 prolif, Rce1 inh, V-ATPase pHluor)
COc1cccc(-c2nnc(SCC(=O)N(C(C)C)C(C)C)o2)c1	none (no result: Rce1 inh)
COc1ccccc1C(C)NC(=O)CN(C)CC(=O)Nc1c(C)cccc1C (configuration not stated)	none (no result: Rce1 inh)
CCC(=O)N1CCc2cc(Br)cc(S(=O)(=O)N3CCC(C(=O)NC(C)C)CC3)c21	none
COc1ccc(S(=O)(=O)Nc2ccc(F)c(F)c2)cc1Cl	none | CR mimetic CP inactive | DHE fluor count inactive
CCCCN(C)C(=O)CNc1nnnn1-c1ccccc1	none (no result: CR mimetic SO, T cell HTS, MIN6 prolif, Rce1 inh, V-ATPase pHluor)
COc1cccc2c1CCC1=CC(=O)CCC12C (configuration not stated)	none (no result: CR mimetic SO, T cell HTS, MIN6 prolif, Rce1 inh)
CCOC(=O)c1cc(C)nnc1C(=O)OCC	none (no result: CR mimetic SO, T cell HTS, MIN6 prolif, Rce1 inh)
Cc1cccc(-n2ncc3c(N4CCOCC4)ncnc32)c1	none | CR mimetic CP inactive | DHE fluor count inactive
Nc1c(N(CCO)C(=O)C2CCCC2)c(=O)[nH]c(=O)n1Cc1ccccc1	none (no result: Rce1 inh)
Cc1ccc(S(=O)(=O)N2CC(O)CC2C(=O)O)cc1 (configuration not stated)	none | CR mimetic CP inactive | DHE fluor count inactive
C[C@@H]1CN([C@H](C)CO)C(=O)CCCn2cc(nn2)CO[C@H]1CN(C)S(=O)(=O)c1ccc(Cl)cc1	none (no result: CR mimetic SO, T cell HTS, MIN6 prolif, Rce1 inh, V-ATPase pHluor)
CC(C)CCN1C(=O)CSCC1(C)C(=O)NC(C)C (configuration not stated)	none (no result: CR mimetic SO, T cell HTS, MIN6 prolif, Rce1 inh, V-ATPase pHluor)
COc1cccc(NC(=O)CN(C)C(=O)Cn2c(=O)oc3ccccc32)c1	none
COc1ccc(-n2ncc3c(NCC(C)C)ncnc32)cc1	none | CR mimetic CP inactive | DHE fluor count inactive
COc1cccc(/C=N/NC(=O)c2[nH]c(C)c(C(=O)N/N=C/c3cccc(OC)c3O)c2C)c1O	CR mimetic SO 63.1 | CR mimetic CP inactive | DHE fluor count inactive
O=C(CSc1nc2ccccc2o1)Nc1nc2ccc(Br)cc2s1	none
C[C@H](NC(=O)c1cc2cc(Cl)ccc2n1C)C(=O)N1CCC(C(=O)O)CC1	none (no result: MIN6 prolif)
O=C1N2Cc3ccccc3C2CS(=O)(=O)N1CCc1ccccc1 (configuration not stated)	none (no result: CR mimetic SO, T cell HTS, MIN6 prolif, Rce1 inh, V-ATPase pHluor)
O=Cc1coc([B-](F)(F)F)c1	none (no result: CR mimetic SO, T cell HTS, MIN6 prolif, Rce1 inh, V-ATPase pHluor)
C=CCN=C(NC#N)SCC(=O)NC(C)(C)C	none
Cc1ccc(C(=O)N2CCN(c3cccc(Cl)c3)CC2)cc1C	none | CR mimetic CP inactive | DHE fluor count inactive
Cc1ccc(S(=O)(=O)N2[C@@H](c3cccc(C)c3)C(C(=O)O)=C[C@H]2CC2CCCC2)cc1	none (no result: Rce1 inh)
COC(=O)CSc1nnc(-c2ccc(OC)c(OC)c2)o1	none | CR mimetic CP inactive | DHE fluor count inactive
NS(=O)(=O)c1ccc(NS(=O)(=O)c2ccc(Br)cc2)cc1	none | CR mimetic CP inactive | DHE fluor count inactive
CCN(c1ccc(OC)cc1)S(=O)(=O)c1cc(-c2cc(C)no2)ccc1OC	CR mimetic SO 62.8 | CR mimetic CP inactive | DHE fluor count inactive
CCOC(=O)N1CCN(CC(=O)Nc2sc(CC)cc2C(=O)c2ccc(OC)cc2)CC1	CR mimetic SO 57.9 | CR mimetic CP inactive | DHE fluor count inactive
O=[N+]([O-])c1cc(Br)c(Nc2ccccc2)c([N+](=O)[O-])c1	CR mimetic SO 53 | CR mimetic CP inactive | DHE fluor count inactive
O=S(=O)(Nc1ccc(NS(=O)(=O)c2ccccc2)c(Cl)c1)c1ccccc1	none (no result: CR mimetic SO, T cell HTS, MIN6 prolif, Rce1 inh)
Cc1cccc(-n2ncc3c(N4CCCC4)ncnc32)c1	T cell HTS 0.0 | CR mimetic CP inactive | DHE fluor count inactive
CC(=O)[C@@]1(O)CCC2C3CC[C@H]4C[C@@H](O)CC[C@]4(C)C3CC[C@@]21C (some centres not stated)	none (no result: Rce1 inh) | CR mimetic CP inactive | DHE fluor count inactive
CSc1ncc(Cl)c(C(=O)Nc2ccc(C)c(C)c2)n1	CR mimetic SO 65 | CR mimetic CP inactive | DHE fluor count inactive
CC(=O)Nc1ccc(NC(=O)COC(=O)c2cc(S(=O)(=O)N3CCCC3)ccc2O)cc1	CR mimetic SO 62 (no result: Rce1 inh) | CR mimetic CP inactive | DHE fluor count inactive
CCCOc1ccc(NC(=O)C2CC(=O)N3CCCN=C3S2)cc1 (configuration not stated)	CR mimetic SO 65.0 | CR mimetic CP inactive | DHE fluor count inactive
COc1ccc(-c2c(-c3cc(OC)cc(OC)c3)n(C)c3ccc(-c4ccc(SC)cc4)cc23)cc1	CR mimetic SO 65.4 (no result: Rce1 inh) | CR mimetic CP inactive | DHE fluor count inactive
CC(C)c1ccc(NC(=O)CCNS(=O)(=O)c2ccc3[nH]c(=O)oc3c2)cc1	none
CCCCn1c(N)c(N(CCOC)C(=O)c2ccc3c(c2)C(=O)N(c2cc(C)ccc2C)C3=O)c(=O)[nH]c1=O	none
Cc1ccc(NC(=O)Cc2ccc(OC(F)F)cc2)c(S(=O)(=O)N2CCOCC2)c1	none (no result: CR mimetic SO, T cell HTS, MIN6 prolif, Rce1 inh, V-ATPase pHluor)
CCCCn1c(N)c(N(CC(C)C)C(=O)c2ccc(C)o2)c(=O)[nH]c1=O	none (no result: Rce1 inh)
O=C(c1ccccc1)N1CCN(c2ccc(Cl)cc2)CC1	none | CR mimetic CP inactive | DHE fluor count inactive
O=C(O)C1=CCCc2ccc(F)cc21	none (no result: CR mimetic SO, T cell HTS, MIN6 prolif, Rce1 inh)
CCN(CC)c1ccc(/C=C/c2cc(-c3ccccc3)c3ccccc3n2)cc1	CR mimetic SO 54.5 (no result: MIN6 prolif) | CR mimetic CP inactive | DHE fluor count inactive
COc1ccc(NC(=O)N2CCc3ccccc3C2)cc1	CR mimetic SO 52.4 | CR mimetic CP inactive | DHE fluor count inactive
CCN(CC)S(=O)(=O)c1cc(NC(=O)CN2CCN(c3ccccn3)CC2)ccc1C	none | CR mimetic CP inactive | DHE fluor count inactive
COc1ccc(C2CC(c3cccs3)=NN2C(=O)CSc2nc3ccccc3s2)cc1 (configuration not stated)	none
CN1CCN(C(=O)CN(C2CCCCC2)S(=O)(=O)c2ccc(Br)cc2)CC1	none
Cn1cnc(S(=O)(=O)N2CCN(c3ccccc3)CC2)c1	none
CCn1c2ccccc2c2cc(NC(C)=O)ccc21	none | CR mimetic CP inactive | DHE fluor count inactive
CCOC(=O)CC[C@H]1CC[C@]2(CCCN(C(=O)C(C)(C)C)C2)O1	none (no result: CR mimetic SO, T cell HTS, MIN6 prolif, Rce1 inh, V-ATPase pHluor)
COc1cccc(-c2nnc(SCC(=O)Nc3ccc(OC)c(OC)c3)n2N)c1	none | CR mimetic CP inactive | DHE fluor count inactive
C[C@H](CO)N1C[C@H](C)[C@H](CN(C)C(=O)Nc2ccc3c(c2)OCO3)OCc2cnnn2CCCC1=O	none (no result: CR mimetic SO, T cell HTS, MIN6 prolif, Rce1 inh, V-ATPase pHluor)
Cc1cc(C)n2nc(-c3cccc(Br)c3)cc2n1	none | CR mimetic CP inactive | DHE fluor count inactive
Cc1cc(OCC(=O)NCC(c2ccc(F)cc2)N2CCOCC2)ccc1Cl (configuration not stated)	none (no result: Rce1 inh)
Cc1[nH][nH]c(=O)c1C(c1ccc(O)c(Br)c1)c1c(C)[nH][nH]c1=O	CR mimetic SO 56 | CR mimetic CP inactive | DHE fluor count inactive
